Screening results as filed in PubChem BioAssay.
ABHD5-PLIN5 inh – ABHD5-PLIN5 protein interaction inhibition. Q00G26+Q8WTS1. Split G. princeps luciferase complementation, luminescence, 4 h. inhibition, % at 4 µM. 360,000 compounds, 0.78% hits. AID 602281;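 active means inhibition above the mean inhibition across every tested compound plus 3 SD, cut at about 22% in these data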
Beta2AR agonist – agonists of human beta-2 adrenergic receptor inducing internalization. P07550. Am2.2-beta2AR cells, FAP receptor internalization, flow cytometry. response, % (concentration not given with the values). 340,000 compounds, 0.43% hits;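 active means response above a set limit, near 3 SD of response in nonfluorescent compounds, cut at about 42% in these data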
SENP1 inh – inhibitors of human SENP1 SUMO protease catalytic domain. 360,000 compounds, 0.21% hits. Q9P0U3. inhibition, % at 10 µM. AID 624204. recombinant SENP1 catalytic domain, CyPet-SUMO1-YPet FRET cleavage;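 active means inhibition at least 30% at 10 µM, raw YFP signal under a set limit, fluorescence ratio 0.5 to 1.5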
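Compound: 10 µM single point, 0.5% DMSO; Test system: hSENP1 catalytic domain, recombinant; Timing: 50 min reaction at room temperature; Technique: FRET, CFP and YFP emission; Control set: no-enzyme wells low, DMSO-plus-enzyme wells high control.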
NadD block – blocks S. aureus nicotinate mononucleotide adenylyltransferase; purified NadD enzyme, colorimetric absorbance read-out; inhibition, % at 20 µM; 360,000 compounds, 0.78% hits; AID 602399; in the data active means inhibition above about 26%
GRK2 aptamer HTS – blocks RNA aptamer binding to human GRK2. bead flow cytometry, FAM-aptamer displacement from GRK2. P25098. inhibition of aptamer binding, % at 10 µM. 330,000 compounds, 0.59% hits. AID 488847;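 active means inhibition of aptamer binding above 40%, roughly 3 SD of noise, on plates passing a quality check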;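 further: median bead fluorescence of bound FAM aptamer so fluorescent compounds give negative values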
Target sequence (P25098 whole entry, looked up): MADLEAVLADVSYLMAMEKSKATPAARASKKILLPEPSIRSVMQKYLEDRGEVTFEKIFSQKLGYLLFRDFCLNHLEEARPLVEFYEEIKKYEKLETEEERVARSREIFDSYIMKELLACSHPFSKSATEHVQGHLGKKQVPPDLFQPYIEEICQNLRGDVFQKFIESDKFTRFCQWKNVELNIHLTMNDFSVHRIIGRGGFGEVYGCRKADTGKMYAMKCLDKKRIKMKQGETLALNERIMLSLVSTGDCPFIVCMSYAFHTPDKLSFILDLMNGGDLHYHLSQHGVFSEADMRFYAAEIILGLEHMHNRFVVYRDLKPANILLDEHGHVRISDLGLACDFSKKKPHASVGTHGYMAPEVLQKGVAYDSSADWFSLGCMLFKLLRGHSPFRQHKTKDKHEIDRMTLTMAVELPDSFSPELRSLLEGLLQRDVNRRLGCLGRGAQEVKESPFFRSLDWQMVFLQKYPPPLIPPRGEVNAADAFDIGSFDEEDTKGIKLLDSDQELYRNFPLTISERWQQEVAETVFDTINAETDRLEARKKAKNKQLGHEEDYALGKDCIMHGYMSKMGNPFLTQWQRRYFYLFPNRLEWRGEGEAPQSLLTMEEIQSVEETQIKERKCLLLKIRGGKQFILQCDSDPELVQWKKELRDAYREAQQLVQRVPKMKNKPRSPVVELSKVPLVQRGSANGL
GRK2 CP1 – confirmation of human GRK2 inhibitors displacing RNA aptamer; bead-bound GRK2, FAM-aptamer displacement, flow cytometry; 2,000 compounds, 4% hits; aptamer displacement, % at 10 µM; shares compounds with GRK2 aptamer HTS;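 active means aptamer displacement above 40%, near three times the noise of non-fluorescent compounds, on plates passing quality checks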;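 further: negative values mostly reflect intrinsic compound fluorescence rather than true enhancement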
Aptamer quench 1 – quenches fluorescent RNA aptamer, GRK2 hit artifact. shares compounds with GRK2 aptamer HTS. Fluorescent RNA aptamer beads, quenching, flow cytometry; stronger effect = higher value. fluorescence change (kMESF span), kMESF (test concentration not listed). 110 tested, under 10 active. AID 504521;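 active means compounds whose bead fluorescence drops by more than 37 kMESF across the dose range, marking them as dye quenchers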
Aptamer quench SP – aptamer fluorescence quenching in GRK2 counter-screen; shares compounds with GRK2 aptamer HTS; Carboxyfluorescein RNA aptamer on beads, flow cytometry quenching; stronger effect = lower value; fluorescence response (% of DMSO), % at 10 µM; 2,000 tested, under 10 active; AID 504580;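 active means compounds that quench the bead-bound fluorescent RNA probe, cutting fluorescence to under half of the solvent control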;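 further: counterscreen run without GRK2 so only probe quenching by compound is measured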
GRK2 CP2 – human GRK2 inhibition confirmation, cherry pick 2; 360 tested, under 10 active; shares compounds with GRK2 aptamer HTS; bead-bound GRK2, FAM-aptamer displacement, flow cytometry; inhibition of aptamer binding, % at 10 µM;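 active means inhibition of aptamer binding above 40%, about triple the noise seen with nonglowing compounds, on plates passing quality control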;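 further: negative values mostly come from compounds that fluoresce themselves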
FAM quench CP2 – quenches fluorescent RNA aptamer, GRK2 hit artifact; 360 tested, under 10 active; fluorescence response vs DMSO, % at 10 µM; shares compounds with GRK2 aptamer HTS; carboxyfluorescein RNA aptamer beads, flow cytometry quenching; stronger effect = lower value;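 active means response vs DMSO under 50%, meaning signal dropped by over half, treated as fluorescence quencher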;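 further: labelled aptamer on streptavidin beads without GRK2 as a quench counter-screen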
Hits are given with their value; 0 = inactive; - = not tested or not shown. Compounds with a hit are over-represented: about 2.5% of the library has one in this group of screens.

SMILES	ABHD5-PLIN5 inh	Beta2AR agonist	SENP1 inh	NadD block	GRK2 aptamer HTS	GRK2 CP1	Aptamer quench SP	others
C=C1CN(CC(=O)OC)S(=O)(=O)c2ccccc21	0	0	0	0	0	-	-
COc1ccc(CNC(=O)CSc2nc3ccc(C)cc3[nH]2)cc1OC	0	0	0	0	0	-	-
CC(C)NC(=O)C1(C)CN(S(C)(=O)=O)CC(=O)N1C1CCN(Cc2ccccc2)CC1 (centres undefined)	0	-	0	-	-	-	-
CC(C)CNC(=S)N1CCN(c2nc3ccccc3s2)CC1	0	0	0	0	42.0	0	0
COc1ccc(-n2nc(C(=O)NCC(=O)N(C)Cc3ccccc3)c3ccccc3c2=O)c(OC)c1	0	0	0	0	0	-	-
Cc1cn(C2OC(COC(=O)c3ccccc3)C(OC(=O)c3ccccc3)C2OC(=O)c2ccccc2)c(=O)[nH]c1=O (centres undefined)	0	0	0	0	100.0	0	0
CCc1c(C)nc2ncnn2c1N1CCCC(C(=O)NCc2cccs2)C1 (centres undefined)	0	0	0	0	51.0	0	0
COCCOC(=O)/C(=C/c1ccc(OC(=O)c2ccccc2)cc1)C(C)=O	0	43	0	0	0	-	-
C/C(=N\NC(=O)c1ccc(Cn2cc(Br)cn2)o1)c1ccc(NC(=O)c2ccoc2C)cc1	0	0	0	0	-	-	-
CCN(C(=O)CN1C(=O)S/C(=C\c2ccc(F)cc2)C1=O)C1CCS(=O)(=O)C1 (centres undefined)	23	0	0	0	0	-	-
CN(c1ccccc1)S(=O)(=O)c1ccc(C(=O)N2CCCC2)cc1	0	0	0	0	58.0	0	0
O=C(Oc1cccc2ccccc12)c1ccccc1	0	0	0	0	-	-	-
N#C/C(=C\Nc1ccccc1SC(F)(F)F)c1nc(-c2ccccc2)cs1	0	0	0	0	48.0	0	0
Cc1ccc(S(=O)(=O)N(C)c2ccc(C(=O)N3CCc4ccccc4C3)cc2)cc1	0	0	0	0	57.0	0	0
O=C(O)c1ccc(CS(=O)(=O)c2cccc(C(F)(F)F)c2)o1	0	0	0	0	0	-	-	GRK2 CP2=0;FAM quench CP2=0
COc1ccc(CCN2CCCn3c2nc2c3c(=O)n(CC(C)C)c(=O)n2C)cc1OC	0	0	0	0	54	0	0
CCOc1ccccc1NC(=O)C1CCCN1S(=O)(=O)c1ccc2c(c1)C(C)(C)C(=O)N2C (centres undefined)	0	-	0	0	-	-	-
CCC(CO)Nc1ccc(-c2n[nH]c(=O)c3ccccc23)cc1[N+](=O)[O-] (centres undefined)	0	0	0	0	60.0	-	-	GRK2 CP2=0;FAM quench CP2=0
O=C(O)c1cccc(N2C(=O)C3CC=CCC3C2=O)c1 (centres undefined)	0	0	0	0	0	-	-
CC(C)C(NC(=O)CN(c1ccc2c(c1)OCCO2)S(=O)(=O)c1ccccc1)C(C)C	0	0	0	0	0	-	-
COc1ccc(OC)c2sc(NC(=O)C(C)C)nc12	0	0	0	0	0	-	-
CN1C(=O)/C(=C/c2ccc(OCc3ccc(F)cc3)cc2)NC1=S	0	0	0	0	0	-	-
CCC(=O)Nc1cccc(C2=NOC3(C2)C[C@H](C(N)=O)N(C(=O)CC#N)C3)c1 (some centres undefined)	0	0	0	0	0	-	-	GRK2 CP2=0;FAM quench CP2=0
CC(=O)c1ccc(N(CC(=O)NC2CCCCC2)C(=O)CNC(=O)c2ccco2)cc1	0	0	0	0	0	-	-
C=C(C)C(=O)Nc1cccc(C2=NOC3(C2)C[C@@H](C(N)=O)N(C(=O)CCCCC)C3)c1 (some centres undefined)	-	0	-	-	98	90	0	Aptamer quench 1=0
SMILES	ABHD5-PLIN5 inh	Beta2AR agonist	SENP1 inh	NadD block	GRK2 aptamer HTS	GRK2 CP1	Aptamer quench SP	others
Cc1ccc(-n2c(N)c(C#N)c(-c3ccc(Cl)cc3)c(C#N)c2=O)cc1	0	0	0	0	0	-	-
CCc1ccc(NC(=O)Cn2nc(C)n3cccc3c2=O)cc1	0	0	0	0	0	-	-
C/C(=N\NC(=O)CNC(=O)C(c1ccccc1)c1ccccc1)c1ccccc1	0	0	0	0	0	-	-
CC1=NN(c2ccccc2)C(=O)/C1=C\c1sccc1C	0	0	0	0	0	-	-
CS(=O)(=O)c1cc([N+](=O)[O-])c(Sc2nc3ccccc3[nH]2)c([N+](=O)[O-])c1	48	63	0	0	0	-	-
COC(=O)C1(C(=O)OC)c2ccccc2CN(S(=O)(=O)c2ccc(C)cc2)C1CC(C)=O (centres undefined)	0	-	0	-	-	-	-
Cc1ccc(NC(=O)CCS(=O)(=O)c2ccc3c(c2)NC(=O)C(C)S3)cc1Cl (centres undefined)	0	0	0	0	0	-	-	GRK2 CP2=0;FAM quench CP2=0
O=S(=O)(Nc1cc(Sc2cccc3cccnc23)c(O)c2ccccc12)c1ccc(F)cc1	-	-	-	-	42.0	0	0
Cc1ccc(Cl)cc1C1=CC(=O)C[C@H](c2ccc(F)cc2)C1	0	0	0	0	64.0	0	0
CC(OCC(O)CN1CCCCC1CCO)c1ccc(Cl)cc1 (centres undefined)	0	0	0	0	75	0	0
C=C(C)C(=O)Nc1cccc(C2=NOC3(C2)C[C@@H](C(N)=O)N(C(=O)c2cc([N+](=O)[O-])cc([N+](=O)[O-])c2)C3)c1 (some centres undefined)	0	0	0	0	79	57	0	Aptamer quench 1=0
CC(=O)OCC1=C(C(=O)O)N2C(=O)[C@@H](NC(=O)CSc3ccncc3)[C@H]2SC1	0	0	0	0	-	-	-
Cc1cc(=O)[nH]c(SCC(=O)Nc2ccccc2[N+](=O)[O-])n1	0	0	0	0	0	-	-
O=C(Nc1cc([N+](=O)[O-])ccc1O)c1cccc(NC(=O)c2ccco2)c1	0	0	0	0	78.0	0	0
COc1ccc(-c2n(CC(=O)OC3CC(C)CCC3C(C)C)c3ccccc3[n+]2C)cc1 (centres undefined)	0	0	0	0	-	-	-
CCc1nnc(NC(=O)c2cccc(S(=O)(=O)N3CCCCC3)c2)s1	0	0	0	0	95.0	-	-	GRK2 CP2=0;FAM quench CP2=0
CCC(C(=O)Nc1cccc(S(=O)(=O)N(C)c2ccccc2)c1)c1ccccc1 (centres undefined)	0	0	0	0	0	-	-
Oc1ccccc1C1CC(c2cccs2)=NC(c2ccc(Cl)cc2)N1 (centres undefined)	0	0	0	0	0	-	-
Cc1cccc(N2CC(C(=O)Nc3ccccc3N3CCOCC3)CC2=O)c1C (centres undefined)	0	0	0	0	0	0	0
COc1ccccc1N(CC(=O)NCc1ccco1)S(=O)(=O)c1ccc(C)cc1	0	0	0	0	46.0	0	0
COc1ccc(CC(=O)N(Cc2ccccc2)c2cccc(C)c2)cc1OC	0	0	0	0	100.0	-	-	GRK2 CP2=0;FAM quench CP2=0
COc1cc(C(N)=O)cc(Br)c1OCc1ccccc1	0	0	0	0	100.0	-	-	GRK2 CP2=0;FAM quench CP2=0
